Data published in PMC5946624 (Dose-Response, 2018).
Read-outs that look alike come from different tables or passages of the source. Marks after values point to notes of the source that are not given here.

Experiments:
[1] = target: T1, CYP2E1 (Homo sapiens, UniProt P05181); assay: CYP2E1 baculosome pNP hydroxylation; format: biochemical; conditions: for Effect on pNC formation: earlier time (10 minutes)
Target sequence in this assay (P05181 whole entry): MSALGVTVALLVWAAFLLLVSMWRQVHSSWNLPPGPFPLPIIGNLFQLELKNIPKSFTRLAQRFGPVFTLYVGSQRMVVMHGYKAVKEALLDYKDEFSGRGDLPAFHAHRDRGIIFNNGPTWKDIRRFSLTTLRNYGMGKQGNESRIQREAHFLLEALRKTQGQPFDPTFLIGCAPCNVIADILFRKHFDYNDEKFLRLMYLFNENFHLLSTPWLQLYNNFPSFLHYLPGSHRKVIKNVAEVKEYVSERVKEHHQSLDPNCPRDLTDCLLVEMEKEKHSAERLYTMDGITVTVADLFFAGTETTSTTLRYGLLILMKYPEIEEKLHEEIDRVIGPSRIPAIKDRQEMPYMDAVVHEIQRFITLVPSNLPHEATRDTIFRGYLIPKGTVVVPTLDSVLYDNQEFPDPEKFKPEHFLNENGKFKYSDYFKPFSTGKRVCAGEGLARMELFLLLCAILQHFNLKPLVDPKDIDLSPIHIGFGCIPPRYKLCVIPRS

[2] = target: T1, CYP2E1; assay: Simulation of hydroxylating activities of CYP2E1 with DROS; format: biochemical; conditions: after 10 minutes; for Concentration of hydroxylated product, Control, Cyt b 5 + pNP: Cyt b5, without CYP2E1; for Concentration of hydroxylated product, CYP2E1, pNP: pNP 25 µmol/L, with CYP2E1; for Concentration of hydroxylated product, CYP2E1, Cyt b 5 + pNP: with CYP2E1 and Cyt b5; for Concentration of hydroxylated product, Control, pNP: without CYP2E1
Summary of the method: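 Reconstituted hydroxylation with diffusible oxygen species used initial pNP 25 µmol/L, DLPC 20 µmol/L and CYP2E1 100 nmol/L (omitted in controls). When present: NADPH 200 µmol/L, CPR 200 nmol/L, Cyt b5 200 nmol/L, H2O2 32 µmol/L, or KO2 ≤16 µmol/L. KO2 was added from a DMSO/15-crown ether substock, giving ~1% DMSO/crown ether in the reaction. Hydroxylated product (nmol/L) was measured after 10 min.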
Target sequence in this assay (P05181 whole entry): as above
Target sequence in this assay (P16435 2-677 partner): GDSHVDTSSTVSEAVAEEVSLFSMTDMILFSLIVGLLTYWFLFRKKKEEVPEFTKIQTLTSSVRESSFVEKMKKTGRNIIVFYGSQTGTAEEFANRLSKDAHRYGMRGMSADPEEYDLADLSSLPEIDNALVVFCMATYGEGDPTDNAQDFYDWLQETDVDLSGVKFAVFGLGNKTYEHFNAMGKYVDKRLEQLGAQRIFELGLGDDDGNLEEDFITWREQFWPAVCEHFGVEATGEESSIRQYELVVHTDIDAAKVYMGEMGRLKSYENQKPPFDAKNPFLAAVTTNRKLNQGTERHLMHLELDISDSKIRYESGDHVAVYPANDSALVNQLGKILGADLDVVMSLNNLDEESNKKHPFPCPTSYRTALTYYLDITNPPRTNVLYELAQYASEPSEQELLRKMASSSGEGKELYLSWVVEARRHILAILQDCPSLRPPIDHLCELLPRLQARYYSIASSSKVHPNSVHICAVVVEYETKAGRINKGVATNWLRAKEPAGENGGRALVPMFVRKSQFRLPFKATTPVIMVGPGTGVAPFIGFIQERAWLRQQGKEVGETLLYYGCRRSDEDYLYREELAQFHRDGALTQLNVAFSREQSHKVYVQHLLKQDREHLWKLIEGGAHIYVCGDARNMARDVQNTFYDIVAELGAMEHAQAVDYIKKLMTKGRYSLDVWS
Target sequence in this assay (P00167 2-134 partner): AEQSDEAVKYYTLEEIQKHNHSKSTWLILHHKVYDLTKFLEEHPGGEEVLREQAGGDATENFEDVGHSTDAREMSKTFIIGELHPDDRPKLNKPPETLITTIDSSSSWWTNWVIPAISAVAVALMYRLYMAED

[3] = system: E coli DH5α; assay: Growth; format: cell-based, Escherichia coli
[4] = system: B megaterium MTCC 428; assay: Growth; format: cell-based, Bacillus megaterium
[5] = system: Escherichia coli DH5α; conditions: 6 hours, control = 100
[6] = target: T1, CYP2E1; assay: Extended CYP2E1-pNP inhibition profiling; format: biochemical; conditions: additive up to 50 µmol/L
Target sequence in this assay (P05181 whole entry): as the sequence (P05181 whole entry) above
Target sequence in this assay (P16435 2-677 partner): as the sequence (P16435 2-677 partner) above
Target sequence in this assay (P00167 2-134 partner): as the sequence (P00167 2-134 partner) above

[7] = system: Escherichia coli DH5α; assay: Growth of E coli DH5α transformed with pBTR1; format: cell-based; conditions: 4 hours, control = 100
[8] = system: CYP2E1; conditions: enzyme taken at 0.1 µmol/L; cited from earlier work

## CCc1oc2ccccc2c1C(=O)c1ccc(OC)cc1 [MeOBzr, methoxybenzarone]
[1]; calculated from IC50 (website)
  Ki Uncompetitive: 100.9 µmol/L
[1]; read-out: Ki Competitive, Cheng-Prusoff from IC50, KM 14 µmol/L
  Ki: 14.1 µM
[1]; read-out: Ki Noncompetitive, calculated from IC50 (website)
  Ki: 115 µM

## OO [H2O2]
[2]
  Concentration of hydroxylated product, Control, Cyt b 5 + pNP: Nil
  Concentration of hydroxylated product, CYP2E1, pNP: <10 nmol/L
  Concentration of hydroxylated product, CYP2E1, Cyt b 5 + pNP: ∼74 nmol/L
  Concentration of hydroxylated product, Control, pNP: Nil

## [N-]=[N+]=[N-] [Azide, azide]
[3]; azide at mmol/L ranges, compared with B megaterium
  Effect on growth: much less harsh
[3]; nmol/L concentration of azide
  Effect on growth: inhibitory
[3]; µmol/L concentration of azide
  Effect on growth: no inhibition whatsoever
[4]; azide 10^−6 to 10^−12 M
  Effect on growth: did not impact
[4]; azide at mmol/L ranges
  Effect on growth: very effective in curbing the growth
[5]; azide 10^−3 M, + IPTG
  Relative growth density: 24 (3)
[5]; azide 10^−3 M, − IPTG
  Relative growth density: 12 (5)
[5]; azide 10^−6 M, + IPTG
  Relative growth density: 79 (5)
[5]; azide 10^−6 M, − IPTG
  Relative growth density: 97 (7)
[5]; azide 10^−9 M, + IPTG
  Relative growth density: 29 (6)
[5]; azide 10^−9 M, − IPTG
  Relative growth density: 41 (6)
[5]; azide 10^−12 M, + IPTG
  Relative growth density: 32 (3)
[5]; azide 10^−12 M, − IPTG
  Relative growth density: 107 (8)

## Cn1c(=O)[nH]c(=O)c2[nH]cnc21 [3-Methylxanthine (MetXan), 3-Methylxanthine]
[6]
  Effect on pNP reactions: did not significantly perturb/inhibit

## N[C@@H](Cc1cc(I)c(O)c(I)c1)C(=O)O [DIT, diiodotyrosine]
[1]; 10 nmol/L additive
  Effect on pNC formation: enhanced reactions
[1]; high/higher additive concentrations
  Effect on pNC formation: inhibited pNC formation

## [O]O [O2 ^˙−]
[2]
  Concentration of hydroxylated product, Control, Cyt b 5 + pNP: ∼70^b nmol/L
  Concentration of hydroxylated product, CYP2E1, pNP: ∼104^b nmol/L
  Concentration of hydroxylated product, CYP2E1, Cyt b 5 + pNP: ∼499^b nmol/L
  Concentration of hydroxylated product, Control, pNP: ∼88^b nmol/L

## CCc1oc2ccccc2c1C(=O)c1ccc(O)cc1 [Bzr, benzarone]
[1]; Ki Competitive, Cheng-Prusoff from IC50, KM 14 µmol/L
  Ki: 8.7 µM
[1]; Ki Noncompetitive, calculated from IC50 (website)
  Ki: 71 µM
[1]; calculated from IC50 (website)
  Ki Uncompetitive: 62.3 µmol/L
[1]; initial sampling time
  Inhibition at 10 nmol/L compared to 1 µmol/L: greater extent of inhibition

## O=[N+]([O-])c1ccc(O)cc1 [pNP, para-nitrophenol]
[1]; read-out: 2E1-pNP KM, substrate constant used for Cheng-Prusoff
  Km: 14 µM

## Nc1nc[nH]n1 [Amitrol, amitrol]
[7]; amitrol 10^−3 M, + IPTG
  Relative growth density: 60 (9)
[7]; amitrol 10^−3 M, − IPTG
  Relative growth density: 94 (4)
[7]; amitrol 10^−6 M, + IPTG
  Relative growth density: 70 (6)
[7]; amitrol 10^−6 M, − IPTG
  Relative growth density: 103 (10)
[7]; amitrol 10^−9 M, + IPTG
  Relative growth density: 63 (5)
[7]; amitrol 10^−9 M, − IPTG
  Relative growth density: 103 (3)
[7]; amitrol 10^−12 M, + IPTG
  Relative growth density: 51 (4)
[7]; amitrol 10^−12 M, − IPTG
  Relative growth density: 50 (2)

## c1ccc2[nH]ncc2c1 [indazole]
[8]
  Kd: 5 nM
